Source: ChEMBL document CHEMBL1949555, “Piperazine-2,3-dicarboxylic acid derivatives as dual antagonists of NMDA and GluK1-containing kainate receptors” (J Med Chem, 2012)
pIC50, pKi: −log10 of the molar value. Calls of active or inactive are those of the source.

What was measured:
[1] = molecular target: Glutamate receptor ionotropic, kainate 3 (Rattus norvegicus) (UniProt P42264); assay: Displacement of [3H]-Kainate from wild type rat GluK3 receptor transfected in human HEK293 cells at 300 uM by immunoblot analysis; type: cell-based
Glutamate receptor ionotropic, kainate 3 (Rattus norvegicus), sequence (P42264 whole entry): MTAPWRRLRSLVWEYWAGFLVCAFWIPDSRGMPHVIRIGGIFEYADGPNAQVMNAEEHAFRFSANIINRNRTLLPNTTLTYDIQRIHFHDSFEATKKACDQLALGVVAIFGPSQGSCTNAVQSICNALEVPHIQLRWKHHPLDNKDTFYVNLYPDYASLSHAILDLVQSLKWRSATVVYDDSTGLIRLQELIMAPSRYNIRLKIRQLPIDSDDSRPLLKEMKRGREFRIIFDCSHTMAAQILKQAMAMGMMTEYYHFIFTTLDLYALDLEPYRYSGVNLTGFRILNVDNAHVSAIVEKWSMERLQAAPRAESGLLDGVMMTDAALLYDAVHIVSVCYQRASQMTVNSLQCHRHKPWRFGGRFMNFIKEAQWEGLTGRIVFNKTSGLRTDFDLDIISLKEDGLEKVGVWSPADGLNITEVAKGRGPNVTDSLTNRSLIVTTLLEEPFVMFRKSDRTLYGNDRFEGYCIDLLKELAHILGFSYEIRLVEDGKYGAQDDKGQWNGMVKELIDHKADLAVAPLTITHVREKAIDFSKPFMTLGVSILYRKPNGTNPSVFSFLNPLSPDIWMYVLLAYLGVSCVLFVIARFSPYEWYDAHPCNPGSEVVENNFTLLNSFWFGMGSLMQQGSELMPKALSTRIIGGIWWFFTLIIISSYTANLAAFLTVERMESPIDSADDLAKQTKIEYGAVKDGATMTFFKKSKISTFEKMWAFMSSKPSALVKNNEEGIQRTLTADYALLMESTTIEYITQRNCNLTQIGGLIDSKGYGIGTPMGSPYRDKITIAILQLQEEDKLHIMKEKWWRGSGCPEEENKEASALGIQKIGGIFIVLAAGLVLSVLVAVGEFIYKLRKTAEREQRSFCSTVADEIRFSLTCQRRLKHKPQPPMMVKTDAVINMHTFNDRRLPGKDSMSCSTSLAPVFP

[2] = molecular target: Glutamate receptor ionotropic, kainate 2 (Homo sapiens, UniProt Q13002); assay: Antagonist activity at human recombinant GluK2 receptor expressed in human HEK293 cells assessed as inhibition of glutamate-stimulated calcium influx by fluorescence assay; type: functional, cell-based
Glutamate receptor ionotropic, kainate 2, sequence (Q13002 whole entry): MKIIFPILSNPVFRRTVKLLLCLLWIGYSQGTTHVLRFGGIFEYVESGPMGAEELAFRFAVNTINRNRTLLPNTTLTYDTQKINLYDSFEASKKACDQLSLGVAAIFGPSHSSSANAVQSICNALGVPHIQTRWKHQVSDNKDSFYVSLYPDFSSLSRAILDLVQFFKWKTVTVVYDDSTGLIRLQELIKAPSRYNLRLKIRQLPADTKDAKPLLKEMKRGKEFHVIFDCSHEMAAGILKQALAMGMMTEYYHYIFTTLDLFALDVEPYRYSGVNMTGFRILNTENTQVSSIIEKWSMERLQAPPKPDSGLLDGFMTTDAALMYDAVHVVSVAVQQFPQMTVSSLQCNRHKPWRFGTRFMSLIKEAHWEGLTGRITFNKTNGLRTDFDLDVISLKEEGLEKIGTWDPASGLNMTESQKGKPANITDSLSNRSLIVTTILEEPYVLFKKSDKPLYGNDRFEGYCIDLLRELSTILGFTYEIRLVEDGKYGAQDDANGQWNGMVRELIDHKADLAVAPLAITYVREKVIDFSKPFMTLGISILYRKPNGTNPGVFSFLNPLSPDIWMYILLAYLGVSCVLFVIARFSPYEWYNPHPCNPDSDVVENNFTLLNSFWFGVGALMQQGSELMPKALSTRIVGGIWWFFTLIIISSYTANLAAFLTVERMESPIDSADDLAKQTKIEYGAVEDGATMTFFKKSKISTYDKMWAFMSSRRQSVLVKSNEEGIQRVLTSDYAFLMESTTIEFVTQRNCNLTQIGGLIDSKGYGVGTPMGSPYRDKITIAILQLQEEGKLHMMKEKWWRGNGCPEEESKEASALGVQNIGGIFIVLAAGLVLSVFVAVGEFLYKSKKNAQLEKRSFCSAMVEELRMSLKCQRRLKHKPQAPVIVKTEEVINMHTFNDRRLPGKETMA
Outline: (§1)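 HEK293 lines stably expressing homomeric human GluK1(Q) or GluK2(Q), passaged no more than 20 times. Ca2+ influx is read as fluorescence, with concanavalin A present. Test compound is added in a first run, then L-glutamate plus antagonist in a second run (final glutamate 30 μM for GluK1, 10 μM for GluK2). IC50 values are converted to KB. Means ± s.e.m.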

HEK293 [3] = assay: Displacement of [3H]-Kainate from rat GluK3 A660S mutant transfected in human HEK293 cells at 100 uM by immunoblot analysis; type: cell-based
[4] = molecular target: Glutamate receptor ionotropic, kainate 3 (Homo sapiens, UniProt Q13003); assay: Antagonist activity at human recombinant GluK3 receptor expressed in human HEK293 cells assessed as inhibition of glutamate-stimulated calcium influx by fluorescence assay; type: functional, cell-based
Glutamate receptor ionotropic, kainate 3, sequence (Q13003 whole entry): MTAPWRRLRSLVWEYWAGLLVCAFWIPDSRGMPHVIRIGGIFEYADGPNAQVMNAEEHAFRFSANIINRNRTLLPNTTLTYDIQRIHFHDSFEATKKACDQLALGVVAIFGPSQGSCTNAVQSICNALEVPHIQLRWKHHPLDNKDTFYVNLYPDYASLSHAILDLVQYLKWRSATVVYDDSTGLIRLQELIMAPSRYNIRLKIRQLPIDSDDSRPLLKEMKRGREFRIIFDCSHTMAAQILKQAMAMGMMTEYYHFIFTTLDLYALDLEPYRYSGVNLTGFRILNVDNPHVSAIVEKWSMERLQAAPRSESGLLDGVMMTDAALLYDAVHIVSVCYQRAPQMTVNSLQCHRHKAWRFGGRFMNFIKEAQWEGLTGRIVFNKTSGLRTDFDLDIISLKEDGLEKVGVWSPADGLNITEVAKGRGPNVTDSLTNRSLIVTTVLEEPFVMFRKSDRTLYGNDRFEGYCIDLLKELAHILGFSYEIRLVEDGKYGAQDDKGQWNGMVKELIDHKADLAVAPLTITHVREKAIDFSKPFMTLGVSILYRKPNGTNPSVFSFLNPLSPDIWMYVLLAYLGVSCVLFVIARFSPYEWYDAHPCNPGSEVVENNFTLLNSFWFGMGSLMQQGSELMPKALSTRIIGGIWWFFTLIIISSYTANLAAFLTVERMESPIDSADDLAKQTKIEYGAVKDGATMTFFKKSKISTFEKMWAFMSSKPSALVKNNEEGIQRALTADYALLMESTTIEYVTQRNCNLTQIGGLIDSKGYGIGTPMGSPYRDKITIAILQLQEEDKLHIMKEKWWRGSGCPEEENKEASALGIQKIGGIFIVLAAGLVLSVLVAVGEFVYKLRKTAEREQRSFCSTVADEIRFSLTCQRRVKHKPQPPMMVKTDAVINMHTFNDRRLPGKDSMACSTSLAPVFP

HEK293 [5] = assay: Displacement of [3H]-Kainate from […] rat GluK3 A660S mutant transfected in human HEK293 cells at 300 uM by immunoblot analysis; type: cell-based
[6] = molecular target: Glutamate NMDA receptor; Grin1/Grin2b (Rattus norvegicus, UniProt P35439+Q00960); assay: Antagonist activity rat recombinant GluN1/GluN2B receptor expressed in Xenopus laevis oocytes assessed as inhibition of glutamate-induced response by two-electrode voltage-clamp electrophysiology assay; type: functional, cell-based, Oocyte; conditions: read-out: Ki(app)
Outline: (§2)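 Two-electrode voltage clamp of oocytes expressing rat GluN1a with the given GluN2 subunit, held at −60 mV in buffer of 116 mM NaCl, 2 mM KCl, 0.3 mM BaCl2, 5 mM HEPES, pH 7.4. Response is the steady plateau to bath-applied 10 μM L-glutamate plus 10 μM glycine. IC50 converted to apparent Ki via Ki = IC50/(1 + [agonist]/EC50). Means ± s.e.m.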

[7] = molecular target: Ionotropic glutamate receptor NMDA 1/2D (Rattus norvegicus, UniProt P35439+Q62645); assay: Antagonist activity rat recombinant GluN1/GluN2D receptor expressed in Xenopus laevis oocytes assessed as inhibition of glutamate-induced response by two-electrode voltage-clamp electrophysiology assay; type: functional, cell-based, Oocyte; conditions: read-out: Ki(app)
[8] = molecular target: Glutamate receptor ionotropic, kainate 3 (Rattus norvegicus) (UniProt P42264); assay: Displacement of [3H]-Kainate from wild type rat GluK3 receptor transfected in human HEK293 cells at 1 mM by immunoblot analysis; type: cell-based
Rattus norvegicus [9] = assay: Antinociceptive activity in Wistar rat nerve injury model assessed as reversal of drop in mechanical withdrawal threshold at 30 mg/kg, ip administered before 1 hr on day 7 of injury relative to control; type: functional, organism-based; set-up: dose 30 mg/kg
Outline: (§3)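 Male Wistar rats (~250 g) with partial saphenous nerve ligation injury, tested on day 7 after injury and also before injury. Drug at 30 mg/kg or vehicle is given i.p. (n=5/group), with testing starting 15 min later. Mechanical threshold is taken from von Frey stimulus:response curves on both hindpaws (5 applications per hair). Thermal latency to radiant heat is the mean of 3 trials per hindpaw. Analysis by two-way ANOVA.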

Rattus norvegicus [10] = species: Rattus norvegicus; assay: Antagonist activity at AMPA receptor in CA3 region of rat hippocampus assessed as change in AMPA-mediated field excitatory postsynaptic potential at 100 uM; type: functional, tissue-based
Outline: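 Field EPSPs recorded from transverse rat hippocampal slices (400 μm), CA3 mossy fiber synapses. Compound 100 μM perfused 30 min. fEPSPs averaged every 2 min; slope between 20 and 80% of maximum measured and expressed as % of control slope. Mean ± s.e.m., n=4.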

Rattus norvegicus [11] = assay: Antinociceptive activity in Wistar rat nerve injury model assessed as increased thermal withdrawal latency at 30 mg/kg, ip; type: functional, organism-based; set-up: dose 30 mg/kg; outline: as §3
[12] = molecular target: Glutamate receptor ionotropic, kainate 1 (Homo sapiens, UniProt P39086); assay: Antagonist activity at human recombinant GluK1 receptor expressed in human HEK293 cells assessed as inhibition of glutamate-stimulated calcium influx by fluorescence assay; type: functional, cell-based; outline: as §1
Glutamate receptor ionotropic, kainate 1, sequence (P39086 whole entry): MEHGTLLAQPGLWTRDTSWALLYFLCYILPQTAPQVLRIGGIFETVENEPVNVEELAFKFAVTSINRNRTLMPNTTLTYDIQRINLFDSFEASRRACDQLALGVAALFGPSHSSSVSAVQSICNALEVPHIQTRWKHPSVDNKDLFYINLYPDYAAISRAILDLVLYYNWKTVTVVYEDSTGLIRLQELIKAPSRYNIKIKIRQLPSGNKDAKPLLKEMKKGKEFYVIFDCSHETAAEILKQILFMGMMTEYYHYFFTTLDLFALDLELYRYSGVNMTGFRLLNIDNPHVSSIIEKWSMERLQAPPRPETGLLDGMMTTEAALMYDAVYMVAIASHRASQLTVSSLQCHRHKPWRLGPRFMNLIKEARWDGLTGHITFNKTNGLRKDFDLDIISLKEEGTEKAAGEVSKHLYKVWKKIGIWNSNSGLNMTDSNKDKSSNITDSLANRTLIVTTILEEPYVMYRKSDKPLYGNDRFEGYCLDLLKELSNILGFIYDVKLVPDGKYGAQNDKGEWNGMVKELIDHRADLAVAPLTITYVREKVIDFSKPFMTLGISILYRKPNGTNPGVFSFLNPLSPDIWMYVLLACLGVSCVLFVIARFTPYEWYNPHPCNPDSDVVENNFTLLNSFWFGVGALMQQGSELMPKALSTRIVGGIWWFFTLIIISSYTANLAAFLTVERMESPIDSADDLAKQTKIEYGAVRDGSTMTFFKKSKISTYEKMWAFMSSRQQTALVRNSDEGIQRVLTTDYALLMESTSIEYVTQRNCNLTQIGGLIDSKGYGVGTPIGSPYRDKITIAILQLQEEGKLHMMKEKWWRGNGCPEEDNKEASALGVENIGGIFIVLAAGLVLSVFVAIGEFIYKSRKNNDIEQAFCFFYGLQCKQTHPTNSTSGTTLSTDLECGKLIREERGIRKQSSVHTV

HEK293 [13] = assay: Displacement of [3H]-Kainate from […] rat GluK3 A660S mutant transfected in human HEK293 cells at 1 mM by immunoblot analysis; type: cell-based
Rattus norvegicus [14] = species: Rattus norvegicus; assay: Selectivity ratio of IC50 for rat GluK3 receptor to IC50 for rat GluK1 receptor
Outline: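 IC50 ratio from whole-cell patch clamp on HEK293 cells stably expressing homomeric GluK1 or GluK3, voltage clamped at −70 mV, 20°C. Glutamate is applied fast through a theta tube. Antagonist is applied about 2 min or until the response is stable, at five concentrations per cell, giving a dose-response curve for each cell.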

[15] = molecular target: Glutamate NMDA receptor; Grin1/Grin2c (Rattus norvegicus, UniProt P35439+Q00961); assay: Antagonist activity rat recombinant GluN1/GluN2C receptor expressed in Xenopus laevis oocytes assessed as inhibition of glutamate-induced response by two-electrode voltage-clamp electrophysiology assay; type: functional, cell-based, Oocyte; conditions: read-out: Ki(app); outline: as §2
Glutamate NMDA receptor; Grin1/Grin2c, sequence (Q00961 whole entry, other chains not shown): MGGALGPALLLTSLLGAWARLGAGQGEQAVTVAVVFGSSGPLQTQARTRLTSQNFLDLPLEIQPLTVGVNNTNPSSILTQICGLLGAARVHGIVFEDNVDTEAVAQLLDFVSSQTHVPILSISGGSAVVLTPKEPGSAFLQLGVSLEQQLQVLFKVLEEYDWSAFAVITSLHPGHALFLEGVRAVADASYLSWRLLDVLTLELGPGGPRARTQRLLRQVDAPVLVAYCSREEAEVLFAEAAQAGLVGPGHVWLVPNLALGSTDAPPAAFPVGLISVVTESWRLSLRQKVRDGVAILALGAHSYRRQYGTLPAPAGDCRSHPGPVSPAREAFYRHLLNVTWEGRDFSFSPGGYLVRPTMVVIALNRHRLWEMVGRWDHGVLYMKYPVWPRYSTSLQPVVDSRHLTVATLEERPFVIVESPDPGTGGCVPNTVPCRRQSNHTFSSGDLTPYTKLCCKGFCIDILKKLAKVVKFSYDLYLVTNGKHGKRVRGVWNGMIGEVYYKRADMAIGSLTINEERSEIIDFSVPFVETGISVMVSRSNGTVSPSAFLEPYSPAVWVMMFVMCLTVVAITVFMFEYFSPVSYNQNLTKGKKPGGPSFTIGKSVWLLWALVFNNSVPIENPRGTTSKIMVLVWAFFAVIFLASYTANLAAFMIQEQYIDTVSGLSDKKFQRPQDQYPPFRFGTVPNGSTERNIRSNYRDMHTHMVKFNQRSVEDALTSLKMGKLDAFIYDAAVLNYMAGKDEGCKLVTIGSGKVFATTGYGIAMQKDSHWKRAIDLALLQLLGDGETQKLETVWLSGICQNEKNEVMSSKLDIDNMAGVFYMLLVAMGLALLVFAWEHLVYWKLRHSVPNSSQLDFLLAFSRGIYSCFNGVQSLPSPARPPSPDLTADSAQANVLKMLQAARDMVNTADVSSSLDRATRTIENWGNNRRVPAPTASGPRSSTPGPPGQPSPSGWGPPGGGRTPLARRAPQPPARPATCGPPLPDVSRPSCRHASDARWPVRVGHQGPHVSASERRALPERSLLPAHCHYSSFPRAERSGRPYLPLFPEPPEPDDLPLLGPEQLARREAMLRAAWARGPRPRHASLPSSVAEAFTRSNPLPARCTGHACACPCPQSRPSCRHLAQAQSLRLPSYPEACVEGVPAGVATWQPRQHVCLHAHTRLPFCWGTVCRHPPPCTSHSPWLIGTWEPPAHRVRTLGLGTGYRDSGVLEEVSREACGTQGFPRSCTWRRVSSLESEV

[16] = molecular target: Glutamate receptor ionotropic, kainate 3 (Rattus norvegicus) (UniProt P42264); assay: Displacement of [3H]-Kainate from wild type rat GluK3 receptor transfected in human HEK293 cells at 100 uM by immunoblot analysis; type: cell-based
[17] = molecular target: Glutamate NMDA receptor; Grin1/Grin2a (Rattus norvegicus, UniProt P35439+Q00959); assay: Antagonist activity at rat recombinant GluN1/GluN2A receptor expressed in Xenopus laevis oocytes assessed as inhibition of glutamate-induced response by two-electrode voltage-clamp electrophysiology assay; type: functional, cell-based, Oocyte; conditions: read-out: Ki(app)
Rattus norvegicus [18] = assay: Antinociceptive activity in Wistar rat at 30 mg/kg, ip; type: functional, organism-based; set-up: dose 30 mg/kg; outline: as §3

SMILES: O=C(O)[C@H]1NCCN(C(=O)c2ccc3cc(I)c4ccccc4c3c2)[C@H]1C(=O)O (relative stereo)
- inhibition [1]: Active
- pIC50 [2]: < 4.00
- Kb [2]: > 100 µM
- inhibition (HEK293 [3]): Active
- pIC50 [4]: 4.09
- inhibition (HEK293 [5]): Active
- pKi [6]: 5.42
- pKi [7]: 6.00
- inhibition [8]: Active
- Activity (Rattus norvegicus [9]): Active
- Activity (Rattus norvegicus [10]): inactive
- Activity (Rattus norvegicus [11]): Active
- pIC50 [12]: 6.19
- Kb [12]: 4.8 µM
- inhibition (HEK293 [13]): Active
- Ratio IC50 (Rattus norvegicus [14]): > 100
- pKi [15]: 5.72
- inhibition [16]: Active
- pKi [17]: 5.13
- Activity (Rattus norvegicus [18]): Active
